From ChEMBL document CHEMBL1828544, “Structural modification of honokiol, a biphenyl occurring in Magnolia officinalis: the evaluation of honokiol analogues as inhibitors of angiogenesis and for their cytotoxicity and structure-activity relationship” (J Med Chem, 2011)
Activity calls are given as the source filed them. The calls are words filed in the database; no cut-off is given here.

Columns and labels:
[1] = test system: HepG2; test: Antiproliferative activity against human HepG2 cells after 24 hrs by MTT assay; format: functional, cell-based; settings: HepG2, 24 h
In short: (§1)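 Cells (5 × 10^3/well) kept at 37 °C, 5% CO2 and treated with varied compound concentrations for 24 h. MTT given for a further 3 h, precipitate dissolved in DMSO, absorbance taken at 570 nm. IC50 calculated from percentage growth relative to untreated control.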

[2] = test system: A549; test: Antiproliferative activity against human A549 cells after 24 hrs by MTT assay; format: functional, cell-based; settings: A549, 24 h; in short: as §1
[3] = test system: HUVEC; test: Antiproliferative activity against human HUVEC cells after 24 hrs by MTT assay; format: functional, cell-based
In short: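 Primary HUVECs grown on gelatin in M-199 with 20% FBS, 10 ng/mL bFGF, 2 ng/mL VEGF, 5% CO2, 37 °C. Cells (5 × 10^3/well) exposed to a range of compound concentrations for 24 h. MTT added for 3 h, formazan dissolved in DMSO, absorbance read at 570 nm. IC50 from percentage growth versus untreated control.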

[4] = test system: HUVEC; test: Antimigratory activity against human HUVEC cells assessed as migration rate at 40 uM after 24 hrs by wound-healing assay relative to control; format: functional
In short: (§2)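 HUVEC monolayers grown overnight to confluence on 0.1% gelatin, scratched with pipet tips, washed, then kept in serum-free DMEM with compound (20 or 40 μM) for 24 h at 37 °C, 5% CO2; control serum-free DMEM. Migrated cells counted manually from images at 0 and 24 h, three random fields; three independent experiments, mean ± SE.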

[5] = test system: HUVEC; test: Antiangiogenic activity against human HUVEC cells assessed as inhibition of tube formation at 20 uM after 12 hrs by matrigel-based assay; format: functional
In short: (§3)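 HUVECs (1 × 10^4) in DMEM with compound (20 μM) plated on Matrigel that had set at 37 °C for 45 min; controls got DMEM alone. After 12 h at 37 °C, capillary networks were photographed and intact tubes counted in five random regions. Inhibition expressed as percentage of control.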

[6] = species on record: Danio rerio; test: Antiangiogenic activity in fli-1:enhanced GFP expressing transgenic zebrafish embryo assessed as inhibition of neovacularisation at 5 uM after 24 hrs relative to control; format: functional
In short: (§4)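 fli-1:EGFP transgenic zebrafish embryos sorted at about 6 hpf (6 per well), exposed in embryo water to compound at 5–40 μM for 24 h. Then anesthetized with 0.05% 2-phenoxyethanol, photographed and quantified.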

[7] = species on record: Danio rerio; test: Antiangiogenic activity in fli-1:enhanced GFP expressing transgenic zebrafish embryo assessed as inhibition of neovacularisation at 20 uM after 24 hrs relative to control; format: functional; in short: as §4
[8] = test system: HUVEC; test: Antimigratory activity against human HUVEC cells at 20 uM after 24 hrs by wound-healing assay; format: functional, cell-based; in short: as §2
[9] = Antiproliferative activity against mouse LL/2 cells after 24 hrs by MTT assay; format: functional, cell-based; settings: Lewis lung carcinoma; in short: as §1
[10] = species on record: Danio rerio; test: Antiangiogenic activity in fli-1:enhanced GFP expressing transgenic zebrafish embryo assessed as inhibition of neovacularisation at 40 uM after 24 hrs relative to control; format: functional; in short: as §4
[11] = species on record: Danio rerio; test: Antiangiogenic activity in fli-1:enhanced GFP expressing transgenic zebrafish embryo assessed as inhibition of neovacularisation at 10 uM after 24 hrs relative to control; format: functional; in short: as §4
[12] = species on record: Danio rerio; test: Antiangiogenic activity in fli-1:enhanced GFP expressing transgenic zebrafish embryo assessed as inhibition of dorsal longitudinal anastomic vessel sprouts after 48 hrs; format: functional, organism-based
In short: (§5)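 Transgenic fli-1:EGFP zebrafish embryos (GFP across endothelium) sorted at about 6 hpf, 6 per well, with dead or unhealthy ones removed. Compound (10, 20, 40 μM) added to embryo water (0.2 g/L instant ocean salt) from 6 hpf for 48 h. Embryos then anesthetized in 0.05% 2-phenoxyethanol, imaged, and intersomitic and dorsal longitudinal anastomotic vessel sprouts assessed.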

[13] = test system: HUVEC; test: Antiangiogenic activity against human HUVEC cells assessed as inhibition of tube formation at 20 uM after 12 hrs by matrigel-based assay relative to honokiol; format: functional; in short: as §3
[14] = species on record: Danio rerio; test: Antiangiogenic activity in fli-1:enhanced GFP expressing transgenic zebrafish embryo assessed as inhibition of intersomitic vessel sprouts after 48 hrs; format: functional, organism-based; in short: as §5
[15] = test system: HUVEC; test: Antimigratory activity against human HUVEC cells after 24 hrs by wound-healing assay relative to honokiol; format: functional; in short: as §2

| IC50 [1] [µM] | IC50 [2] [µM] | SMILES | IC50 [3] [µM] | Migration rate relative to control [4] [%] | inhibition at 20 µM [5] [%] | inhibition (INH) [6] [%] | inhibition (INH) [7] [%] | Activity [8] | IC50 [9] [µM] | inhibition (INH) [10] [%] | inhibition (INH) [11] [%] | inhibition [12] | fold change (FC) [13] | inhibition [14] | fold change (FC) [15] |
| --- | --- | --- | --- | --- | --- | --- | --- | --- | --- | --- | --- | --- | --- | --- | --- |
| 20.9 | 28.6 | C=CCc1cc(C=O)c(OC)c(-c2ccc(O)c(CC=C)c2)c1 | 32.5 | 63.2 | 82.5 | <25 | 25 | Active | 20.4 | 25 | <25 | – | – | – | – |
| 55.3 | – | C=CCc1ccc(O)c(-c2ccc(OC)c(CC=C)c2)c1 [METHYLHONOKIOL] | 55.8 | 54.2 | 34.9 | <25 | 25 | Active | 68.8 | 25 | <25 | – | – | – | – |

Further lines, the compound ahead of its results:

| SMILES | IC50 [1] [µM] | IC50 [2] [µM] | IC50 [3] [µM] | Migration rate relative to control [4] [%] | inhibition at 20 µM [5] [%] | inhibition (INH) [6] [%] | inhibition (INH) [7] [%] | Activity [8] | IC50 [9] [µM] | inhibition (INH) [10] [%] | inhibition (INH) [11] [%] | inhibition [12] | fold change (FC) [13] | inhibition [14] | fold change (FC) [15] |
| --- | --- | --- | --- | --- | --- | --- | --- | --- | --- | --- | --- | --- | --- | --- | --- |
| C=CCc1cc(C=O)c(O)c(-c2cc(C=O)c(O)c(CC=C)c2)c1 | 10.7 | 30.2 | 15.1 | 21.2 | 21.3 | <25 | 50 | Active | 21.7 | – | 25 | Dose-dependent effect | 2.5 | Dose-dependent effect | 1.5 |
| C=CCc1ccc(O)c(-c2ccc(O)c(CC=C)c2)c1 [HONOKIOL] | – | – | 52.6 | 38.5 | 51.4 | <25 | 50 | Active | 65.4 | – | 25 | – | – | – | – |
| C=CCc1cc(C=O)c(O)c(-c2ccc(O)c(CC=C)c2)c1 | 32.9 | 43.6 | 46.2 | 34.2 | 41.2 | <25 | 25 | Active | 65.3 | – | 25 | – | – | – | – |
